bCat KO growth: primary screen for growth suppressors in beta-catenin knockout HCT116 cells (colon tumor, human); HCT116 beta-catenin knockout viability, CellTiter-Glo, 60 h; hits give low values; 140,000 compounds, 1.5% hits; viability, % at 10 µM; AID 818, 2007;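 active = viability at or under a set limit, the compound median less 4 SD, cut at about 6% in these data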;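 note: 0% = Hyamine 1622 control at 20 µM and 100% = untreated cell control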
HUVEC prolif 384: inhibitors of HUVEC proliferation, primary screen, cell-based, 384-well; CellTiter-Glo luminescence, 72 h; hits give low values; viability, % at 10 µM (by protocol); 86,000 compounds, 1.1% hits; AID 648, 2007;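 active = viability at or below 30%; inactive = viability above 30%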;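 note: 100% = median luminescence of DMSO-only cell control wells on each plate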
Fibroblast inh: antiproliferative effect on LL 47 fibroblasts – human, LL 47 cells, CellTiter-Glo luminescence, primary screen | LL 47 human lung fibroblast viability, ATP luminescence; hits give low values | viability, % at 10 µM | 85,000 compounds, 1.1% hits | AID 719, 2007;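 active = viability at or below 50% in the single dose screen; inactive = viability above 50%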;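 note: compound exposure lasted 72 h before the ATP readout; 100% = median luminescence of untreated cell-only wells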
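Times – overnight cell rest, 72 h compound treatment at 37 °C · Test system – human lung fibroblast line LL 47, low passage · Amount – 1,150 cells in each well · Controls – cell-only wells, no compound · Doses – 0.1% DMSO in all compound wells · Measured by – CellTiter-Glo luminescence · Buffer or medium – IMEM plus 15% FBS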
H69AR inhibit: proliferation blockers of H69AR lung cancer cells, primary screen, cell-based, human, 86K library. H69AR lung tumor viability, ATP luminescence, 72 h; hits give low values. viability, % at 10 µM. 85,000 compounds, 6% hits. AID 598, 2007;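 active = viability at or below 40%; inactive = viability above 40%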;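 note: multidrug resistant small cell line overexpressing MRP-1 efflux transporter; 100% = mean luminescence of untreated control wells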
PTEN del growth: growth suppression of PTEN-null HCT116, primary screen, cell-based, CellTiter-Glo; AID 827, 2007; HCT116 PTEN-null viability, 60 h; hits give low values; 140,000 compounds, 1.2% hits; viability, % at 10 µM;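 active = viability at or below a set limit, 4 SD under the median of all tested compounds, cut at about 3.7% in these data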;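 note: PTEN knockout HCT116 line with beta catenin targeted HCT116 as companion control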
Active calls of the source: *. The full list was thinned out, with hits kept by preference.

Screening CCOC(=O)c1ccccc1NC(=O)c1cccs1 returned bCat KO growth 87.8, HUVEC prolif 384 79.5, Fibroblast inh 95.0, H69AR inhibit 95.1 and PTEN del growth 84.9.
`CCOC(=O)c1c(C)oc2c1c(C=NCc1ccccn1)c(O)c1ccccc12` gave bCat KO growth 17.6, HUVEC prolif 384 48.1, Fibroblast inh 91.5, H69AR inhibit 26.8* and PTEN del growth 5.0.
For C=CCNC(=O)CCCCC(=O)NCC=C the results were bCat KO growth 94.1, HUVEC prolif 384 96.3, Fibroblast inh 97.4, H69AR inhibit 32.4* and PTEN del growth 105.4.
COC1(OC)C(/C=C/c2ccc(C)cc2)C(C#N)(C#N)C1(OC)OC (stereo unspecified) was read as bCat KO growth 8.2, HUVEC prolif 384 87.4, Fibroblast inh 54.5, H69AR inhibit 12.2* and PTEN del growth 5.6.
For COc1ccc(OC)c(N(CC(=O)Nc2cccnc2)S(=O)(=O)c2ccc(C)cc2)c1 the results were bCat KO growth 48.9, HUVEC prolif 384 49.5, Fibroblast inh 59.1, H69AR inhibit 17.8* and PTEN del growth 33.0.
Screening COc1cccc(/C=N/NC(=O)CN(CCc2ccccc2)S(=O)(=O)c2ccc(NC(C)=O)cc2)c1 returned bCat KO growth 96.4 and PTEN del growth 88.3.
For CCC(C)(C)n1nnnc1C(c1cc2cc(C)cc(C)c2[nH]c1=O)N1CCCC1 (stereo unspecified) the results were bCat KO growth 83.3 and PTEN del growth 79.3.
For O=S1(=O)C=CC(Sc2nc3ccccc3[nH]2)C1 (stereo unspecified) the results were bCat KO growth 106.6, HUVEC prolif 384 102.0, Fibroblast inh 101.8, H69AR inhibit 19.9* and PTEN del growth 101.7.
For COc1ccc2nc(Sc3c([N+](=O)[O-])nc(C)n3Cc3ccccc3)[nH]c2c1 the results were bCat KO growth 4.6* and PTEN del growth 1.7*.
For COc1ccc(S(=O)(=O)CCC(=O)N(C)c2ccc(OC)cc2OC)cc1 the results were bCat KO growth 0.5*, HUVEC prolif 384 103.3, Fibroblast inh 103.3, H69AR inhibit 93.8 and PTEN del growth 0.4*.
Screening CC(=O)Oc1ccc2ccccc2c1C(NC(=O)Cc1ccccc1)c1ccccc1Cl (stereo unspecified) returned bCat KO growth 3.9* and PTEN del growth 1.4*.
`Cc1ccc(C(=O)Nc2ccccc2C(=O)NC(CC(=O)O)C(=O)O)cc1` (stereo unspecified) gave bCat KO growth 85.9, HUVEC prolif 384 104.0, Fibroblast inh 98.8, H69AR inhibit 88.3 and PTEN del growth 99.5.
`O=[N+]([O-])c1ccc(Sc2nccn2Cc2ccccc2)c([N+](=O)[O-])c1` gave bCat KO growth 4.8* and PTEN del growth 4.8.
`O=S(=O)(CCN1CCN(C(c2ccccc2)c2ccccc2)CC1)C(F)(F)F` gave bCat KO growth 8.8, HUVEC prolif 384 79.0, Fibroblast inh 73.0, H69AR inhibit 4.4* and PTEN del growth 25.2.
For CCc1ccc(OCC(=O)Nc2ccc(S(=O)(=O)N3CCCC3)cc2)c(Br)c1 the results were bCat KO growth 70.2, HUVEC prolif 384 60.6, Fibroblast inh 104.2, H69AR inhibit 29.6* and PTEN del growth 77.9.
For Cc1cc2nc(Sc3c([N+](=O)[O-])nc(C)n3Cc3ccccc3)[nH]c2cc1C the results were bCat KO growth 4.6* and PTEN del growth 2.8*.
Screening CN(c1ccccc1)c1ccc(/C=N/NC(=O)CC#N)cc1 returned bCat KO growth 99.7 and PTEN del growth 88.4.
O=C(NC1CC1)C1CCCN1S(=O)(=O)c1ccc2ccccc2c1 (stereo unspecified) was read as bCat KO growth 99.4, HUVEC prolif 384 77.8, Fibroblast inh 94.9, H69AR inhibit 18.3* and PTEN del growth 106.4.
Cn1nc(-c2ccc(Cl)cc2)c2cc(C(=O)NCC3CCCO3)sc21 (stereo unspecified) was read as bCat KO growth 53.3, HUVEC prolif 384 75.7, Fibroblast inh 79.1, H69AR inhibit 51.4 and PTEN del growth 58.4.
`CCn1c(SCC(=O)N2c3ccccc3CCc3ccccc32)nc2c1c(=O)n(C)c(=O)n2C` gave HUVEC prolif 384 94.4, Fibroblast inh 98.5 and H69AR inhibit 14.3*.
For Nc1ccc(-c2nc3ccc([N+](=O)[O-])cc3[nH]2)cc1 the results were bCat KO growth 80.2 and PTEN del growth 81.1.
For Oc1ccccc1-c1cc(C(F)(F)C(F)F)nc(-c2ccccc2)n1 the results were bCat KO growth 97.3, HUVEC prolif 384 90.0, Fibroblast inh 95.0, H69AR inhibit 87.7 and PTEN del growth 88.7.
`CCOC(=O)C1CCCN(c2nc3ccccc3nc2C(C#N)C(=O)OCCOC)C1` (stereo unspecified) gave bCat KO growth 66.5, HUVEC prolif 384 25.4*, Fibroblast inh 53.6, H69AR inhibit 75.2 and PTEN del growth 65.0.
For CCOc1ccc2[nH]c(=O)c(CN(Cc3ccc(C)cc3)C(=O)N3CCCC3)cc2c1 the results were bCat KO growth 92.6, HUVEC prolif 384 90.4, Fibroblast inh 88.8, H69AR inhibit 33.3* and PTEN del growth 81.1.
Screening COc1ccc(OC)c(N=c2oc3c(OC)cccc3cc2C(=O)NCc2ccco2)c1 returned HUVEC prolif 384 94.1, Fibroblast inh 91.7 and H69AR inhibit 87.9.
Screening COc1nc(OC)nc(N2CCC(C(=O)NCC3CCCCC3)CC2)n1 returned bCat KO growth 79.7, HUVEC prolif 384 104.9, Fibroblast inh 97.5, H69AR inhibit 30.8* and PTEN del growth 89.5.
Screening O=[N+]([O-])c1c(NCc2ccccc2)cc(N2CCc3ccccc3C2)c2nonc12 returned bCat KO growth 85.0 and PTEN del growth 85.3.
`CC(C)C(C)NC(=O)CSc1nc2scc(-c3ccco3)c2c(=O)n1-c1ccccc1` (stereo unspecified) gave bCat KO growth 96.6, HUVEC prolif 384 93.9, Fibroblast inh 87.9, H69AR inhibit 77.9 and PTEN del growth 98.2.
`COc1ccc(-c2cc(C(F)(F)F)n3nc(C(=O)NCc4ccco4)cc3n2)cc1` gave bCat KO growth 100.7, HUVEC prolif 384 90.4, Fibroblast inh 87.1, H69AR inhibit 83.8 and PTEN del growth 90.3.
For CNC(=O)/C=C1\NC(C)(C)Cc2c1ccc1ccccc21 the results were bCat KO growth 54.5, HUVEC prolif 384 80.2, Fibroblast inh 89.5, H69AR inhibit 22.7* and PTEN del growth 55.9.
`Cc1cc(N(CCO)CCO)ccc1C(c1ccc(N(CCO)CCO)cc1C)c1ccccc1Cl` gave bCat KO growth 62.5 and PTEN del growth 60.8.
For CCOc1ccc2[nH]c(=O)c(CN(CCc3ccccc3)C(=O)N3CCCC3)cc2c1 the results were bCat KO growth 70.0 and PTEN del growth 66.2.
For O=[N+]([O-])c1ccc(/C=N/NC(=S)Nc2ccccc2)o1 the results were bCat KO growth 61.0 and PTEN del growth 48.4.
For O=C(COc1ccccc1)Nc1nc2ccccc2[nH]1 the results were bCat KO growth 98.7, HUVEC prolif 384 101.6, Fibroblast inh 99.5, H69AR inhibit 102.4 and PTEN del growth 98.6.

Compound activity from PubChem.
